Laboratory results from ChEMBL document CHEMBL1155685, “Antiproliferative triterpene saponins from Trevesia palmata” (J Nat Prod, 2000).

Columns and labels:
[1] = test system: J774; test: Antiproliferative activity against mouse J774 cells assessed as reduction of cell growth after 72 hrs by MTT method; assay type: cell-based; conditions: J774, 72 h
Method in brief: (§1)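 Cells (3.4 × 10^4) seeded in 96-well plates, left to adhere 2 h at 37 °C in 5% CO2. Medium replaced with fresh medium, then 1:4 serial dilutions of compound added. Incubation 72 h. MTT (5 mg/mL stock) added for 3 h. Crystals dissolved in 50% DMF/20% SDS, pH 4.5, and OD read at 620 nm. % dead cells = 100 − (OD treated/OD control)×100. IC50 taken versus control.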

[2] = test system: HEK293; test: Antiproliferative activity against HEK293 cells assessed as reduction of cell growth after 72 hrs by MTT method; assay type: cell-based; conditions: Homo sapiens, HEK293, 72 h; method in brief: as §1
[3] = test system: WEHI-164; test: Antiproliferative activity against mouse WEHI164 cells assessed as reduction of cell growth after 72 hrs by MTT method; assay type: functional, cell-based; conditions: WEHI-164, 72 h; method in brief: as §1

Compound	IC50 [1]	IC50 [2]	IC50 [3]
C[C@@H]1O[C@@H](O[C@H]2[C@H](O)[C@@H](O)[C@H](OC[C@H]3O[C@@H](OC(=O)[C@]45CCC(C)(C)C[C@H]4C4=CC[C@@H]6[C@@]7(C)CC[C@H](O[C@@H]8OC[C@H](O)[C@H](O)[C@H]8O[C@@H]8O[C@@H](C)[C@H](O)[C@@H](O[C@@H]9O[C@H](CO)[C@@H](O)[C@H](O)[C@H]9O)[C@H]8O)C(C)(C)[C@@H]7CC[C@@]6(C)[C@]4(C)C[C@H]5O)[C@H](O)[C@@H](O)[C@@H]3O)O[C@@H]2CO)[C@H](O)[C@H](O)[C@H]1O	110 nM	150 nM	240 nM
C[C@@H]1O[C@@H](O[C@H]2[C@H](O)[C@@H](O[C@@H]3O[C@H](CO)[C@@H](O)[C@H](O)[C@H]3O)[C@H](OC[C@H]3O[C@@H](OC(=O)[C@]45CCC(C)(C)C[C@H]4C4=CC[C@@H]6[C@@]7(C)CC[C@H](O[C@@H]8OC[C@H](O)[C@H](O)[C@H]8O[C@@H]8O[C@@H](C)[C@H](O)[C@@H](O[C@@H]9O[C@H](CO)[C@@H](O)[C@H](O)[C@H]9O)[C@H]8O)[C@@](C)(CO)[C@@H]7CC[C@@]6(C)[C@]4(C)CC5)[C@H](O)[C@@H](O)[C@@H]3O)O[C@@H]2C)[C@H](O)[C@H](O)[C@H]1O	100 nM	320 nM	260 nM
C[C@@H]1O[C@@H](O[C@H]2[C@H](O[C@H]3CC[C@]4(C)[C@H]5CC=C6[C@@H]7CC(C)(C)CC[C@]7(C(=O)O[C@@H]7O[C@H](CO[C@@H]8O[C@H](CO)[C@@H](O[C@@H]9O[C@@H](C)[C@H](O)[C@@H](O)[C@H]9O)[C@H](O)[C@H]8O)[C@@H](O)[C@H](O)[C@H]7O)CC[C@@]6(C)[C@]5(C)CC[C@H]4C3(C)C)OC[C@H](O)[C@@H]2O)[C@H](O)[C@H](O)[C@H]1O [HEDERASAPONIN B]	60 nM	–	600 nM
Sc1ncnc2nc[nH]c12 [MERCAPTOPURINE ANHYDROUS]	3 nM	–	17 nM
C[C@@H]1O[C@@H](O[C@H]2[C@H](O[C@H]3CC[C@@]4(C)[C@@H](CC[C@]5(C)[C@@H]4CC=C4[C@@H]6CC(C)(C)CC[C@]6(C(=O)O)CC[C@]45C)[C@]3(C)CO)OC[C@H](O)[C@@H]2O)[C@H](O)[C@H](O[C@@H]2O[C@H](CO)[C@@H](O)[C@H](O)[C@H]2O)[C@H]1O	70 nM	–	–
C[C@@H]1O[C@@H](O[C@H]2[C@H](O[C@H]3CC[C@]4(C)[C@H]5CC=C6[C@@H]7CC(C)(C)CC[C@]7(C(=O)O[C@@H]7O[C@H](CO[C@@H]8O[C@H](CO)[C@@H](O[C@@H]9O[C@@H](C)[C@H](O)[C@@H](O[C@@H]%10O[C@H](CO)[C@@H](O)[C@H](O)[C@H]%10O)[C@H]9O)[C@H](O)[C@H]8O)[C@@H](O)[C@H](O)[C@H]7O)CC[C@@]6(C)[C@]5(C)CC[C@H]4C3(C)C)OC[C@H](O)[C@@H]2O)[C@H](O)[C@H](O[C@@H]2O[C@H](CO)[C@@H](O)[C@H](O)[C@H]2O)[C@H]1O	180 nM	170 nM	–
C[C@@H]1O[C@@H](O[C@H]2[C@H](O)[C@@H](O)[C@H](OC[C@H]3O[C@@H](OC(=O)[C@]45CCC(C)(C)C[C@H]4C4=CC[C@@H]6[C@@]7(C)CC[C@H](O[C@@H]8OC[C@H](O)[C@H](O)[C@H]8O[C@@H]8O[C@@H](C)[C@H](O)[C@@H](O[C@@H]9O[C@H](CO)[C@@H](O)[C@H](O)[C@H]9O)[C@H]8O)C(C)(C)[C@@H]7CC[C@@]6(C)[C@]4(C)CC5)[C@H](O)[C@@H](O)[C@@H]3O)O[C@@H]2CO)[C@H](O)[C@H](O)[C@H]1O	–	520 nM	1800 nM
C[C@@H]1O[C@@H](O[C@H]2[C@H](O)[C@@H](O)[C@H](OC[C@H]3O[C@@H](OC(=O)[C@]45CCC(C)(C)C[C@H]4C4=CC[C@@H]6[C@@]7(C)CC[C@H](O[C@@H]8OC[C@H](O)[C@H](O)[C@H]8O[C@@H]8O[C@H](C)[C@@H](O)[C@H](O)[C@H]8O)[C@@](C)(CO)[C@@H]7CC[C@@]6(C)[C@]4(C)CC5)[C@H](O)[C@@H](O)[C@@H]3O)O[C@@H]2CO)[C@H](O)[C@H](O)[C@H]1O	460 nM	–	1900 nM
C[C@@H]1O[C@@H](O[C@H]2[C@H](O)[C@@H](O)[C@H](OC[C@H]3O[C@@H](OC(=O)[C@]45CCC(C)(C)C[C@H]4C4=CC[C@@H]6[C@@]7(C)CC[C@H](O[C@@H]8OC[C@H](O)[C@H](O)[C@H]8O[C@@H]8O[C@H](C)[C@@H](O)[C@H](O)[C@H]8O)C(C)(C)[C@@H]7CC[C@@]6(C)[C@]4(C)CC5)[C@H](O)[C@@H](O)[C@@H]3O)O[C@@H]2CO)[C@H](O)[C@H](O)[C@H]1O	100 nM	200 nM	–
C[C@@H]1O[C@@H](O[C@H]2[C@H](O[C@H]3CC[C@]4(C)[C@H]5CC=C6[C@@H]7CC(C)(C)CC[C@]7(C(=O)O)[C@H](O)C[C@@]6(C)[C@]5(C)CC[C@H]4C3(C)C)OC[C@H](O)[C@@H]2O)[C@H](O)[C@H](O[C@@H]2O[C@H](CO)[C@@H](O)[C@H](O)[C@H]2O)[C@H]1O	190 nM	–	–
